Assay outcomes from PubChem.
Kir21 inh – inhibitors of mouse Kir2.1 inward-rectifier potassium channel | B-score at 10 µM | HEK293-Kir2.1, FluxOR thallium flux fluorescence; stronger effect = lower value | Inward rectifier potassium channel 2 (Mus musculus), P35561 | 0.85% of 310,000 active;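 active = fluorescence ratio B-score at or below minus 3 SD of library scores, with starting-brightness B-score within 2 SD, cut at about -4.2 in these data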;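 note: channel flux triggered by added potassium and thallium sulfate stimulus; B-score of peak minus minimum fluorescence over baseline after thallium stimulus; more negative B-score means stronger Kir2.1 block with less thallium influx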
TRPC6 inh – mouse TRPC6 channel inhibitors, primary screen, cell-based, HEK293, membrane potential dye; Short transient receptor potential channel 6 (Mus musculus), Q61143; ACh-evoked depolarization; stronger effect = lower value; B-score at 10 µM; 1.1% of 310,000 active;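 active = B-score under library mean minus 3 SD, initial fluorescence not abnormally high, positive integrated signal ratio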;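 note: B-score derived from integrated fluorescence ratio over the kinetic read; more negative B-score means stronger inhibition of depolarization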
TRPC6 activator – mouse TRPC6 channel activators, primary screen, cell-based, HEK293, membrane potential dye; Short transient receptor potential channel 6 (Mus musculus), Q61143; HEK293-TRPC6 membrane potential dye fluorescence; stronger effect = higher value; B-score at 10 µM; 0.13% of 310,000 active; AID 2550, 2010;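 active = B-score of the integrated fluorescence ratio above library mean plus 3 SD, and starting fluorescence ratio within library mean plus 5 SD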;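 note: higher score means more depolarization so channel activation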
TRPC4 potent – positive allosteric modulators of TRPC4, primary screen, cell-based, mouse TRPC4beta, HEK293 mu-opioid, Fluo-4 calcium | 0.42% of 310,000 active | B-score at 10 µM | DAMGO EC20, Fluo-4 Ca2+ flux; stronger effect = higher value | AID 2227, 2009;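 active = B-score of calcium response area above 5 SD of library B-scores, with initial fluorescence ratio within 5 SD of library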;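 note: B-score of integrated fluorescence ratio over time as area under calcium response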
Target sequence (Q9QUQ5 whole entry, looked up): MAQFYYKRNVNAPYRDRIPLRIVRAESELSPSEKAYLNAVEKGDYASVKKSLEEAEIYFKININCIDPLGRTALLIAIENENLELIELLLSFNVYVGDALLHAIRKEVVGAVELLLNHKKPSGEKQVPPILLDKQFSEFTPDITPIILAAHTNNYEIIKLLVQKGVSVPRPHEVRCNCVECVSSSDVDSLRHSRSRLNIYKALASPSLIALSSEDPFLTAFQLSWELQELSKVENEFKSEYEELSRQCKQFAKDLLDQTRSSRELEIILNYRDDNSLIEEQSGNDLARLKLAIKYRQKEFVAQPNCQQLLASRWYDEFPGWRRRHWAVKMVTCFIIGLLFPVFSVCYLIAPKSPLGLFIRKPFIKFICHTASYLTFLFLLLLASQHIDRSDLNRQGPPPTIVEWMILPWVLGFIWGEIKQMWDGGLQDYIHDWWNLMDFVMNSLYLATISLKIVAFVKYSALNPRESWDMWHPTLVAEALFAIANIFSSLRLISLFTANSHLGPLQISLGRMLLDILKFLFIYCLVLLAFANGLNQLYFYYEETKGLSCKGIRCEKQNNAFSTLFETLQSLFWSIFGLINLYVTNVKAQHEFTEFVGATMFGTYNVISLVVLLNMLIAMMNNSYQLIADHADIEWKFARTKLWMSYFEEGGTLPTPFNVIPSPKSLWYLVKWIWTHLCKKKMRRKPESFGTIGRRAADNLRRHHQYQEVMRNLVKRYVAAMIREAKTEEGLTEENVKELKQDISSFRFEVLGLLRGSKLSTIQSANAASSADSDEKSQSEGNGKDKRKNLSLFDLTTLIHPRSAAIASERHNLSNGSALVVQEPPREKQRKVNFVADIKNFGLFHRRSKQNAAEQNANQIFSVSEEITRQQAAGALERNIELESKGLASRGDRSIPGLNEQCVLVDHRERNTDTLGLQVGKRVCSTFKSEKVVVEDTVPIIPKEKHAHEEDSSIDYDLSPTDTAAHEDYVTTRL
TRPC4 agonist – activators of mouse TRPC4 channel, primary screen, Fluo4 calcium, HEK293 TRPC4beta/mu-opioid cells. B-score at 10 µM. Fluo4 calcium fluorescence; stronger effect = higher value. 0.49% of 310,000 active;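 active = B-score above 5 SD of library B-scores, and initial fluorescence ratio not above library mean plus 5 SD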;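 note: positive B-score marks a calcium rise read as TRPC4 activation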
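Test system: HEK293 cells stably co-expressing mouse TRPC4beta and mu-opioid receptor | Schedule: Fluo4 dye loading 45 min at room temperature, 110 s recording | Measured by: Kinetic Fluo4 calcium fluorescence, 5 s baseline at 1 Hz | Evaluation: B score of integrated ratio | Controls: Buffer (low) and maximal DAMGO (high)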
TRPC4 block – inhibitors of mouse TRPC4 channel, primary screen, Fluo4 calcium, HEK293 TRPC4beta/mu-opioid cells | 0.39% of 300,000 active | DAMGO-evoked Fluo4 calcium flux; stronger effect = lower value | Short transient receptor potential channel 4 (Mus musculus), Q9QUQ5 | AID 2247, 2010 | B-score at 10 µM;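 active = B-score over 3 SD under the library average, no early fluorescence shift, positive overall ratio signal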
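material = TRPC4beta/mu-opioid receptor HEK293 cell line | probe or stimulus = sequential submaximal and maximal DAMGO stimulation | compound dosing = one concentration per compound | measured by = Fluo4 Ca2+ flux fluorescence | evaluation = integrated fluorescence ratio relative to baseline, converted to per-well B score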
HEK293 TRPC6 ctr – parental HEK293 membrane potential modulation, confirmation, counter-screen for TRPC6 modulator project, cell-based. 51% of 2,400 active. membrane potential dye fluorescence. shares compounds with TRPC6 inh. membrane potential signal change, % at 10 µM;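 active = membrane potential signal moves up or down beyond 5 SD from buffer-only wells, on both duplicate plates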
HEK293 MPD ctr 2 – parental HEK293 nonspecific activity of TRPC6 modulators, second screen | shares compounds with TRPC6 inh | membrane potential dye fluorescence; after compound, maximal acetylcholine stimulation | inhibition, % at 10 µM | 14% of 2,400 active | AID 488926;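 active = membrane potential signal drops by more than 5 SD from the mean control signal, in both duplicate plates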;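 note: plate controls were acetylcholine ECmax control wells for no effect and buffer only wells for full effect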
TRPC4 ctr mod – TRPC4 modulation by TRPC6 hit compounds, confirmation, selectivity assay for TRPC6 modulator project, cell-based, HEK293 TRPC4/mu-opioid, membrane potential dye, mouse | shares compounds with TRPC6 inh | membrane potential fluorescence | percent change from control (negative = decrease, positive = increase), % at 10 µM | 69% of 2,400 active | AID 488927, 2010;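 active = membrane potential signal moved up or down beyond 5 SD of buffer control wells, in both duplicate plates, actives on both sides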;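 note: plate controls were assay buffer wells for no effect and DAMGO maximal-effect wells for full effect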
TRPC4/MOR inh 2 – second selectivity test of TRPC6 modulators against mouse TRPC4; AID 488928; shares compounds with TRPC6 inh; inhibition, % at 10 µM; 55% of 2,400 active; HEK293 TRPC4/mu-opioid, membrane potential dye fluorescence; stimulated with maximal-effect DAMGO;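 active = drop in membrane potential signal beyond 5 SD of the control wells in both duplicate plates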;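 note: TRPC4 counter screen for TRPC6 hits run under conditions tuned for TRPC6 not TRPC4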
TRPC6 block conf – mouse TRPC6 channel inhibitors, confirmation, HEK293 cells, membrane potential dye, duplicate; inhibition, % at 10 µM; ACh-evoked depolarization; 43% of 3,300 active; shares compounds with TRPC6 inh;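 active = fluorescence ratio falls more than 5 SD below the full-stimulation control mean, in both duplicate runs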;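 note: integrated fluorescence ratio of peak minus minimum over baseline after agonist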
TRPC6 act confirm – mouse TRPC6 channel activators, confirmation, HEK293 cells, membrane potential dye, duplicate; shares compounds with TRPC6 inh; HEK293-TRPC6 membrane potential dye fluorescence, FDSS; activation, % at 10 µM; 11% of 2,800 active; AID 488961, 2010;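 active = ratio signal rise beyond 5 SD above unstimulated control wells' mean, seen in both duplicate runs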;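 note: plate controls were buffer EC0 wells for no effect and acetylcholine ECmax response for full effect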
* hit, by the source's call; i = inactive; / = no result given. In the library only some 2.9% were active in any assay of this set; here they are far more common.

SMILES	Kir21 inh	TRPC6 inh	TRPC6 activator	TRPC4 potent	TRPC4 agonist	TRPC4 block	HEK293 TRPC6 ctr	HEK293 MPD ctr 2	TRPC4 ctr mod	TRPC4/MOR inh 2	TRPC6 block conf	TRPC6 act confirm
O=C(CN1CCN(CCN2C(=O)c3cccc4cccc(c34)C2=O)CC1)c1ccc(F)cc1	-1.13	i	i	i	i	i	/	/	/	/	/	/
COc1ccc(CCNCc2ccc(OCc3ccc(Cl)nc3)c(OC)c2)cc1OC	-0.68	-6.05*	i	i	i	i	i	i	i	72.5%*	44.5%*	i
COc1ccc2c(c1)Sc1ccccc1N2CCN(C)C	-0.88	-5.08*	i	i	50*	i	i	i	39.0%*	82.5%*	51.5%*	i
CN(C)CCN(Cc1ccccc1)c1nccc(N(C)C)c1C#N	-1.27	i	i	i	i	i	/	/	/	/	/	/
Oc1sc(C=Nc2ccccc2)c2ccccc12	-2.13	i	12.9*	i	i	i	322.5%*	i	139.0%*	45.5%*	i	i
COc1cc([N+](=O)[O-])ccc1NC(=O)Nc1cnccn1	-0.04	-5.51*	i	i	i	i	i	i	76.5%*	90.5%*	58.5%*	/
O=C(COc1ccccc1)N(Cc1ccco1)c1ccc(O)cc1	-0.45	i	i	i	i	i	/	/	/	/	/	/
COc1cccc(OC)c1OCCCCN1CCC(Cc2ccccc2)CC1	0.18	i	i	i	i	i	/	/	/	/	/	/
NC(N)=Nc1nc(-c2ccccc2)c2ccccc2n1	-3.39	-5.43*	i	i	i	i	-174.5%*	i	-30.0%*	33.0%*	i	i
O=C(COC(=O)c1c(Cl)cccc1Cl)NC1CCCCC1	-0.01	i	12*	i	i	i	121.0%*	i	23.5%*	i	/	171.0%*
CCOC(=O)c1sc2nc(COC(=O)c3c(F)cccc3F)[nH]c(=O)c2c1C	0.14	i	i	i	i	i	/	/	/	/	/	/
COc1cccc(-n2c(CCn3nc(C)c([N+](=O)[O-])c3C)n[nH]c2=S)c1	-0.3	i	i	i	i	i	/	/	/	/	/	/
COc1cc(OC)c2nc(C)c3c(c2c1)N(c1ccc(O)cc1)CC3	-2.45	-7.19*	i	i	i	i	-173.5%*	101.0%*	-18.0%*	41.5%*	i	i
Cc1oc(-c2ccc(Cl)cc2)nc1CN1CCC(C(=O)NCc2ccco2)CC1	1.22	i	12.5*	i	i	-6*	i	i	8.0%*	72.0%*	/	121.5%*
Brc1ccc(CNc2nc3ccccc3n2CCN2CCCCC2)cc1	-3.29	-5.17*	i	i	i	i	i	i	15.0%*	89.0%*	38.0%*	i
Cc1ccc(C(CNS(=O)(=O)c2ccc(Br)cc2)N2CCN(C)CC2)cc1 (centres undefined)	-3.95	i	i	i	i	i	/	/	/	/	/	/
COC(=O)c1ccc(N2CCN(C)CC2)c(NC(=O)c2ccc(Br)o2)c1	0.99	-6.73*	i	i	142*	i	-268.5%*	82.5%*	-38.0%*	94.5%*	74.5%*	i
COCCN(C(=O)Cn1nnc2ccccc21)C(C(=O)NC1CCCC1)c1ccc(OC)cc1OC (centres undefined)	0.71	i	19.7*	i	i	i	600.0%*	193.5%*	118.5%*	i	/	311.0%*
CCOC(=O)N1CCN(C(=O)CN2C(=O)COc3ccc(C(C)(C)C)cc32)CC1	0.68	-6.29*	i	i	i	i	94.5%*	i	17.5%*	i	54.5%*	/
O=C(Nc1ccccc1)Nc1cc(S(=O)(=O)N2CCOCC2)ccc1N1CCCC1	-0.49	i	i	i	i	i	/	/	/	/	/	/
OCC1CCCN(c2nc(CN3CCCCC3)nc3scc(-c4ccccc4)c23)C1 (centres undefined)	-3.84	i	i	i	i	i	/	/	/	/	/	/
CCn1c(C)c(C(=O)c2ccccc2)c(C#N)c1C(=O)O	-0.33	i	i	i	i	i	/	/	/	/	/	/
O=C(COc1ccccc1/C=C1\SC(=O)NC1=O)Nc1ccc(F)cc1	-0.83	i	i	i	i	i	/	/	/	/	/	/
O=C(NCCCn1ccnc1)c1cc2cc([N+](=O)[O-])ccc2oc1=O	-0.03	-4.99*	i	i	i	i	-83.0%*	i	-15.0%*	i	i	i
CCOC(=O)N1CCC(N2CCN(Cc3ccc(F)c(F)c3)C(CCO)C2)CC1 (centres undefined)	0.17	i	i	i	i	i	/	/	/	/	/	/
CCOc1ccc(CNC23CN4CN(CN(C4)C2)C3)cc1	-2.44	i	i	i	i	i	/	/	/	/	/	/
CC(C)COc1ccc(C(=O)Nc2ccc(NC(=O)c3ccco3)cc2)cc1	-0.23	i	i	i	i	i	/	/	/	/	/	/
COc1ccc(NS(=O)(=O)c2cccc(C(=O)O)c2)cc1	0.24	-5.39*	i	i	i	i	i	i	i	i	i	i
N=c1c(C(=O)NCCN2CCOCC2)cc2c(=O)n3ccccc3nc2n1Cc1ccc(F)cc1	0.94	-7.74*	i	i	i	i	-74.5%*	90.5%*	-17.0%*	45.0%*	56.0%*	i
